Shn3 3UTR inh: reduces Shn3 3'UTR luciferase signal in osteoblasts; Clone20 osteoblast Shn3 3'UTR firefly luciferase, 24 h; actives 0.52% (n = 360,000); inhibition, % at 12.5 µM;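 active = mean inhibition of at least 75% with every replicate also reaching 75%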
aSyn 5UTR inh: 5' untranslated region of α-synuclein, MLPCN primary screen; alpha-synuclein 5'UTR reporter, inhibitor activity; inhibition, % (tested at 7.5 µM); actives 0.82% (n = 300,000); AID 1813; in the data active = inhibition above about 60%;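 note: H4 neuroglioblastoma cells stably carrying SNCA 5'UTR luciferase fusion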
PAX8 reporter: lowers PAX8-driven luciferase in RMG-I cells | inhibition, % at 12.6 µM | actives 1.2% (n = 360,000) | RMG-I TPO-luciferase reporter, SteadyGlo, 24 h | AID 652154;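 active = mean replicate inhibition at least 60% with every replicate also reaching 60%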;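 note: luciferase light reporting Pax8 driven TPO promoter activity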
FN deposit inh: fibronectin deposition inhibition. AH1F fibroblasts, Alexa488-fibronectin deposition fluorescence, overnight. inhibition, % at 12.6 µM. actives 0.086% (n = 350,000);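 active = mean inhibition across replicates of 30% or more, regardless of how many single replicates reach that level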
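Measured by – fluorescence 485/525 nm · System – AH1F fibroblast monolayer, labelled fibronectin deposition · Amount – 10000 cells per well · Buffer or medium – serum-reduced DMEM (2% serum) · Doses – single dose, pinned · Also added – fluorescent fibronectin at 24 nM final · Schedule – 1 h cell attachment, overnight exposure to compound and label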
EWS-Fli block: inhibitors of EWS/Fli oncoprotein transcriptional activity | A673 NR0B1-luciferase reporter, viability-normalised | inhibition, % at 12.6 µM | actives 0.67% (n = 350,000);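 active = mean inhibition of at least 50% after viability correction, with every replicate also passing that limit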;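 note: firefly luciferase signal divided by Alamar Blue viability fluorescence both relative to DMSO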
EBV LMP1 NFkB: Epstein-Barr LMP1 NF-kappaB reporter inhibition; LMP1-induced NF-kappaB luciferase reporter cells, luminescence; inhibition, % at 12.5 µM; actives 0.69% (n = 350,000); AID 504558; in the data active = inhibition above about 41%
Hits are given with their value; – = inactive; ? = inconclusive; · = no result given; + = active, no number. Sampled rows, rich in hits. Any-hit rate of the full collection: about 2.1%.

SMILES	Shn3 3UTR inh	aSyn 5UTR inh	PAX8 reporter	FN deposit inh	EWS-Fli block	EBV LMP1 NFkB
COc1ccc(NC(=O)N(C)C[C@H]2Oc3ncc(-c4cccnc4)cc3C(=O)N([C@H](C)CO)C[C@@H]2C)cc1	·	·	–	·	–	·
C[C@@H]1CCCCO[C@@H](CN(C)C(=O)C2CCCCC2)[C@@H](C)CN([C@@H](C)CO)C(=O)c2cc(NS(=O)(=O)c3ccc(Cl)cc3)ccc2O1	·	·	–	–	–	·
O=C(CC1SC(=Nc2cccc3ccccc23)N(Cc2ccccn2)C1=O)Nc1ccccc1Br (stereo unspecified)	–	–	96.0	–	–	–
CC(=O)NS(=O)(=O)c1ccc(NC(=O)c2cccc(S(=O)(=O)N3CCc4ccccc43)c2)cc1	–	–	–	–	–	–
CCOC(=O)c1ccccc1NC(=O)Cn1c(-c2nonc2N)nc2ccccc21	–	73	·	+	·	–
CCn1cc(C(=O)NCc2ccco2)c(=O)c2cc(S(=O)(=O)N3CCC(C)CC3)ccc21	–	–	–	–	·	–
CCCC(=O)N1CC2(CN(Cc3nccs3)C2)c2c([nH]c3cc(OC)ccc23)[C@@H]1CO	·	·	–	–	–	·
COc1cc(C(=O)NC2CCCc3c2cnn3-c2ccccc2F)cc(OC)c1OC (stereo unspecified)	89.4	–	–	–	·	–
Cc1cc(-n2c(C)cc(C(=O)CSc3nncn3C)c2C)no1	90	·	–	–	–	–
C/C1=C\CCC2C(/C=C(\C)CC1)OC(=O)C2CN1CCCCC1 (stereo unspecified)	–	–	68	–	–	–
CCCC(CCC(=O)NC1CCCCC1)C(=O)O (stereo unspecified)	–	–	–	·	·	–
Cc1ccc(S(=O)(=O)Nc2ccc3c(c2)C(=O)N([C@@H](C)CO)C[C@@H](C)[C@H](CN(C)S(=O)(=O)c2ccc(Cl)cc2)OCCCC[C@@H](C)O3)cc1	·	·	84.3	–	–	·
COC(=O)c1ccc2nc(-c3ccc4c(c3)OCO4)cn2c1	–	95	–	–	–	48
O=C(NCCN1Cc2ccccc2C1=O)c1cccs1	–	–	·	·	·	–
Cc1cc(Nc2ccccc2)c2c([N+](=O)[O-])cc(C)c(C)c2n1	–	–	·	·	·	42.0
COC(=O)C1CCCCN1C(=O)c1cc(COc2cccc3cnccc23)on1 (stereo unspecified)	–	–	–	–	–	–
CO[C@H]1CN(C)C(=O)c2ccc(NS(C)(=O)=O)cc2OC[C@H](C)N(Cc2cncnc2)C[C@H]1C	·	·	·	–	–	·
O=C(Nc1ccc2oc(-c3ccncc3)nc2c1)c1ccc([N+](=O)[O-])o1	?	–	–	–	62	–
C[C@@H]1CN([C@@H](C)CO)S(=O)(=O)c2ccc(C#C[C@@H](C)O)cc2O[C@@H]1CN(C)Cc1ccc(-c2ccccc2)cc1	·	·	77	·	–	·
O=C(Nc1ccc([N+](=O)[O-])cc1)Nc1ccon1	–	74	–	–	·	–
CCC(=O)Nc1ccc2c(c1)C(=O)N(C)C[C@H](OC)[C@H](C)CN(CC1CC1)[C@H](C)CO2	·	·	–	–	–	·
COc1ccc(-c2ccc3c(c2)[C@H]2[C@H](CCN2S(=O)(=O)c2ccc(OC)cc2)[C@H](CO)N3C)cc1	·	·	95	–	–	·
CC(=O)N1[C@H](CO)[C@H](c2ccc(C3=CCCCC3)cc2)[C@@H]1CNC(=O)CC1CC1	·	·	·	–	·	·
CCOc1ccc(C(=O)N2CCCC2)cc1	–	–	·	·	·	–
COc1ccccc1C(=O)Nc1ccc2c(c1)nc(CCNC(=O)c1ccccc1)n2C	–	–	–	–	65.1	–
CCC(C)Nc1nc(N)c([N+](=O)[O-])c(Nc2ccccc2OC)n1 (stereo unspecified)	–	?	–	–	–	–
C[C@@H]1CCCCO[C@@H](CN(C)S(=O)(=O)c2ccc(F)cc2)[C@@H](C)CN([C@H](C)CO)C(=O)c2cc(NC(=O)Nc3ccc4c(c3)OCO4)ccc2O1	·	·	–	–	–	·
COc1ccc2nc(C)cc(SCC(=O)Nc3c(C)cccc3C)c2c1	–	–	–	·	74.4	–
